{"data": "Experimental data pooled from the literature", "cell line": "HCT-116", "effect on": "cell growth or viability"}
{"Structure (SMILES)": "COc1ccccc1/C=C/C(=O)c1ccc(OC)c(S(N)(=O)=O)c1", "technique": "SRB", "tested at": "10 µM", "measurement": "inhibition", "result": "95%"}
{"Structure (SMILES)": "COc1ccc(NC(=O)c2c(Nc3ccccc3)sc(C(=O)NN=Cc3ccc(Cl)cc3)c2NC(C)=O)cc1", "technique": "SRB", "tested at": "10 nM", "time": "48 h", "measurement": "viability", "result": "95.1%"}
{"Structure (SMILES)": "COc1ccc2cc(/C=N/n3c(C)nc4ccc(Br)cc4c3=O)ccc2c1", "technique": "LDH", "tested at": "200 µg/mL", "time": "24 h", "measurement": "viability", "result": "57%"}
{"Structure (SMILES)": "COc1ccc(C=NNC(=O)c2sc(Nc3ccccc3)c(C(=O)Nc3ccc(OC)cc3)c2NC(C)=O)cc1", "technique": "SRB", "tested at": "10 µM", "time": "48 h", "measurement": "viability", "result": "46.8%"}
{"Structure (SMILES)": "CCc1ccc(/C=N/n2c(C)nc3ccc(C)cc3c2=O)s1", "technique": "LDH", "tested at": "200 µg/mL", "time": "24 h", "measurement": "viability", "result": "86.5%"}
{"Structure (SMILES)": "COc1ccc(NC(=O)c2c(Nc3ccccc3)sc(C(=O)NN=Cc3cc(OC)c(OC)c(OC)c3)c2NC(C)=O)cc1", "technique": "SRB", "tested at": "100 µM", "time": "48 h", "measurement": "viability", "result": "43.2%"}
{"Structure (SMILES)": "CCN(CC)CCOc1cc2cc3c(cc2c2nc(OC)c4cc(OC)c(OC)cc4c12)OCO3", "technique": "MTT", "time": "72 h", "measurement": "GI50", "result": "≥ 100 µM"}
{"Structure (SMILES)": "COc1ccc(NC(=O)c2c(Nc3ccccc3)sc(C#N)c2NC(=O)CNc2ccc(O)cc2)cc1", "technique": "SRB", "tested at": "10 nM", "time": "48 h", "measurement": "viability", "result": "93.1%"}
{"Structure (SMILES)": "COc1ccc(C(=O)/C=C/c2ccccc2Br)cc1S(N)(=O)=O", "technique": "SRB", "time": "48 h", "measurement": "GI50", "result": "1.5 µM"}
{"Structure (SMILES)": "COc1ccc(NCC(=O)Nc2c(C#N)sc(Nc3ccccc3)c2C(=O)Nc2ccc(OC)cc2)cc1", "technique": "SRB", "tested at": "10 nM", "time": "48 h", "measurement": "viability", "result": "82.6%"}
{"Structure (SMILES)": "Cc1c(OCC(F)(F)F)ccnc1COc1ccc(NC(=O)Nc2cccc(C(F)(F)F)c2)cc1", "technique": "MTT", "time": "72 h", "measurement": "IC50", "result": "5.43 µM"}
{"Structure (SMILES)": "COc1ccc(C(=O)/C=C/c2cc3c(cc2Br)OCO3)cc1S(N)(=O)=O", "technique": "SRB", "tested at": "10 µM", "measurement": "inhibition", "result": "198%"}
{"Structure (SMILES)": "COc1cc2c(OC)nc3c4cc5c(cc4cc(OCCCN4CCC(N6CCCCC6)CC4)c3c2cc1OC)OCO5", "technique": "MTT", "time": "72 h", "measurement": "GI50", "result": "5.7 µM"}
{"Structure (SMILES)": "COc1ccc(C(=O)/C=C/c2ccc3ccccc3c2)cc1S(N)(=O)=O", "technique": "SRB", "time": "48 h", "measurement": "GI50", "result": "1.9 µM"}
{"Structure (SMILES)": "S=C([S][Au-][P+](CCCCCC[P+]([Au-][S]C(=S)n1cccn1)(c1ccccc1)c1ccccc1)(c1ccccc1)c1ccccc1)n1cccn1", "measurement": "GI50", "result": "0.42 µM"}
{"Structure (SMILES)": "COc1cc2c(OC)nc3c4cc5c(cc4cc(OCCCN(C)C)c3c2cc1OC)OCO5", "technique": "MTT", "time": "72 h", "measurement": "GI50", "result": "15 µM"}
{"Structure (SMILES)": "COc1ccc(C(=O)/C=C/c2cccc3ccccc23)cc1S(N)(=O)=O", "technique": "SRB", "tested at": "10 µM", "measurement": "inhibition", "result": "192%"}
{"Structure (SMILES)": "CNS(=O)(=O)Nc1nccc(Cc2c(C)c3ccc(Oc4ncccn4)cc3oc2=O)c1F", "technique": "CCK-8", "measurement": "GI50", "result": "3.23 µM"}
